Laboratory results published in ChEMBL document CHEMBL1137992, “Long hydrocarbon chain keto diols and diacids that favorably alter lipid disorders in vivo” (J Med Chem, 2004).

These compounds were tested on Rattus norvegicus (assay: Amount of insulin in obese Zucker rats after 2 weeks of treatment at a dose of 30 mg/kg/day).
Format: functional
How it was run: (§1)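 Female obese Zucker rats [Crl:(Zuc)-faBR], 400–500 g, given daily oral gavage in 20% EtOH/80% PEG-200 for up to 14 days. After a 6-h fast, serum was collected pretreatment and at day 7 (orbital bleed) and day 14 (cardiac puncture) and stored at -80 °C. Insulin was measured by ELISA. Values are mean ± SEM.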
Work on CC(C)(CO)CCCCC(=O)CCCCC(C)(C)CO yielded an Activity of 9.8 ng/mL.

What follows are compounds tested on Rattus norvegicus (assay: Amount of non-HDL-cholesterol in obese Zucker rats after 1 week of treatment at a dose of 0 mg/kg/day).
Format: functional
How it was run: (§2)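 Female Zucker fatty rats [Crl:(Zuc)-faBR], 10–12 weeks old (400–500 g), dosed once daily by oral gavage in 20% EtOH/80% PEG-200 (dose volume 0.25% of body weight). Rats were fasted 6 h and bled before dosing and at day 7 (orbital plexus), and at day 14 (cardiac puncture). Serum cholesterol fractions came from Superose 6 gel-filtration lipoprotein profiles (% peak area × serum total cholesterol). Values are mean ± SEM.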
CC(C)(CO)CCCCC(=O)CCCCC(C)(C)CO was tested, and the Activity was 36 mg/dL.

What follows are compounds tested on Rattus norvegicus (assay: Amount of triglycerides in obese Zucker rats after 2 weeks of treatment at a dose of 3 mg/kg/day).
Format: functional
How it was run: (§3)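 Female Zucker fatty rats [Crl:(Zuc)-faBR], 10–12 weeks old (400–500 g), dosed once daily by oral gavage in 20% EtOH/80% PEG-200 for up to 14 days. After a 6-h fast, serum was taken pre-dose, at day 7 (orbital venous plexus, O2/CO2 anaesthesia) and at day 14 (cardiac puncture), stored at −80 °C, and assayed on a Hitachi 912 automatic analyzer. Mean ± SEM.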
CC(C)(CO)CCCCC(=O)CCCCC(C)(C)CO showed an Activity of 781 mg/dL.

What follows are compounds tested on Rattus norvegicus (assay: Amount of nonesterified fatty acids in obese Zucker rats after 1 week of treatment at a dose of 0 mg/kg/day).
Format: functional
How it was run: as §3
CC(C)(CO)CCCCC(=O)CCCCC(C)(C)CO gave an Activity of 1.3 mg/dL.

The compounds below were run on Rattus norvegicus (assay: Amount of HDL-cholesterol in obese Zucker rats after 1 week of treatment at a dose of 0 mg/kg/day).
Format: functional
How it was run: as §2
CC(C)(CO)CCCCC(=O)CCCCC(C)(C)CO was tested, and the Activity was 39 mg/dL.

Each compound was assayed on Rattus norvegicus (assay: Amount of glucose in obese Zucker rats at pre-treatment at a dose of 10 mg/kg/day).
Format: functional
How it was run: (§4)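 Female Zucker fatty rats [Crl:(Zuc)-faBR], 10–12 weeks old (400–500 g), gavaged daily with vehicle (20% EtOH/80% PEG-200, 0.25% of body weight) or compound. After a 6-h fast, blood glucose was read by glucometer from tail-prick blood of unanesthetized rats before dosing and after 1 and 2 weeks. Values are mean ± SEM.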
Work on CC(C)(CO)CCCCC(=O)CCCCC(C)(C)CO yielded an Activity of 112 mg/dL.

The compounds below were run on Rattus norvegicus (assay: Amount of non-HDL-cholesterol in obese Zucker rats after 1 week of treatment at a dose of 3 mg/kg/day).
Format: functional
How it was run: as §2
Work on CC(C)(CO)CCCCC(=O)CCCCC(C)(C)CO yielded an Activity of 25 mg/dL.

The compounds below were run on Rattus norvegicus (assay: Amount of glucose in obese Zucker rats at pre-treatment at a dose of 3 mg/kg/day).
Format: functional
How it was run: as §4
In the case of CC(C)(CO)CCCCC(=O)CCCCC(C)(C)CO, the Activity is reported as 118 mg/dL.

What follows are compounds tested on Rattus norvegicus (assay: Amount of nonesterified fatty acids in obese Zucker rats after 2 weeks of treatment at a dose of 0 mg/kg/day).
Format: functional
How it was run: as §3
With CC(C)(CO)CCCCC(=O)CCCCC(C)(C)CO the Activity was 1.6 mg/dL.

What follows are compounds tested on Rattus norvegicus (assay: Amount of triglycerides in obese Zucker rats after 2 weeks of treatment at a dose of 30 mg/kg/day).
Format: functional
How it was run: as §3
For CC(C)(CO)CCCCC(=O)CCCCC(C)(C)CO, the Activity was 985 mg/dL.

Each compound was assayed on Rattus norvegicus (assay: Amount of insulin in obese Zucker rats at pre-treatment at a dose of 3 mg/kg/day).
Format: functional
How it was run: as §1
For CC(C)(CO)CCCCC(=O)CCCCC(C)(C)CO, the Activity was 8.8 ng/mL.

What follows are compounds tested on Rattus norvegicus (assay: Percentage change of HDL cholesterol levels in obese female Zucker rats after 1 week of pre-treatment at a dose of 100 mg/kg/day).
Format: functional
How it was run: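 Obese female Zucker fatty rats were gavaged once daily with 30 or 100 mg/kg/day in 20% EtOH/80% PEG-200 for 2 weeks. Sera were collected after a 6 h fast, before dosing, at 1 week (orbital plexus) and at 2 weeks (cardiac puncture). HDL-C was total cholesterol multiplied by HDL area fraction from gel-filtration lipoprotein profiles. Reported as % change from pretreatment ± SEM.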
With CC(C)(CO)CCCCC(=O)CCCCC(C)(C)CO the Change was 111%.

What follows are compounds tested on Rattus norvegicus (assay: Amount of HDL-cholesterol in obese Zucker rats after 1 week of treatment at a dose of 10 mg/kg/day).
Format: functional
How it was run: as §2
Compound CC(C)(CO)CCCCC(=O)CCCCC(C)(C)CO has an Activity of 52 mg/dL.

These compounds were tested on Rattus norvegicus (assay: Amount of glucose in obese Zucker rats after 1 week of treatment at a dose of 100 mg/kg/day).
Format: functional
How it was run: as §4
CC(C)(CO)CCCCC(=O)CCCCC(C)(C)CO was tested, and the Activity was 120 mg/dL.

What follows are compounds tested on Rattus norvegicus (assay: Percent increase in HDL-cholesterol in obese Zucker rats after 2 weeks of treatment at a dose of 30 mg/kg/day).
Format: functional
How it was run: (§5)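 Female Zucker fatty rats [Crl:(Zuc)-faBR], 10–12 weeks, 400–500 g, acclimated 7 days on chow. Compound or vehicle (20% EtOH/80% PEG-200) given by daily oral gavage for 2 weeks, 0–100 mg/kg/day. After a 6 h fast, blood was taken before dosing, at 1 wk and at 2 wk. Serum lipids, NEFA and insulin (ELISA) were measured; glucose by glucometer. HDL/non-HDL-C came from Superose 6 gel-filtration profiles. Values are % change from pretreatment, mean ± SEM.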
CC(C)(CO)CCCCC(=O)CCCCC(C)(C)CO was tested, and the Activity was 42%.

What follows are compounds tested on Rattus norvegicus (assay: Amount of glucose in obese Zucker rats after 1 week of treatment at a dose of 0 mg/kg/day).
Format: functional
How it was run: as §4
CC(C)(CO)CCCCC(=O)CCCCC(C)(C)CO gave an Activity of 118 mg/dL.

Each compound was assayed on Rattus norvegicus (assay: Amount of nonesterified fatty acids in obese Zucker rats at pre-treatment at a dose of 100 mg/kg/day).
Format: functional
How it was run: as §3
CC(C)(CO)CCCCC(=O)CCCCC(C)(C)CO showed an Activity of 1.4 mg/dL.

Each compound was assayed on Rattus norvegicus (assay: Amount of glucose in obese Zucker rats after 1 week of treatment at a dose of 10 mg/kg/day).
Format: functional
How it was run: as §4
CC(C)(CO)CCCCC(=O)CCCCC(C)(C)CO was tested, and the Activity was 110 mg/dL.

These compounds were tested on Rattus norvegicus (assay: Amount of non-HDL-cholesterol in obese Zucker rats after 1 week of treatment at a dose of 30 mg/kg/day).
Format: functional
How it was run: as §2
CC(C)(CO)CCCCC(=O)CCCCC(C)(C)CO showed an Activity of 28 mg/dL.

What follows are compounds tested on Rattus norvegicus (assay: Percent decrease in triglycerides in obese Zucker rats after 2 weeks of treatment at a dose of 100 mg/kg/day).
Format: functional
Set-up: scale not given: the % may be the effect or the level left
How it was run: as §5
For CC(C)(CO)CCCCC(=O)CCCCC(C)(C)CO, the Activity was -33%.

The compounds below were run on Rattus norvegicus (assay: Amount of glucose in obese Zucker rats after 2 weeks of treatment at a dose of 100 mg/kg/day).
Format: functional
How it was run: as §4
CC(C)(CO)CCCCC(=O)CCCCC(C)(C)CO was tested, and the Activity was 118 mg/dL.

These compounds were tested on Rattus norvegicus (assay: Amount of insulin in obese Zucker rats after 1 week of treatment at a dose of 0 mg/kg/day).
Format: functional
How it was run: as §1
With CC(C)(CO)CCCCC(=O)CCCCC(C)(C)CO the Activity was 8.7 ng/mL.

The compounds below were run on Rattus norvegicus (assay: Amount of HDL-cholesterol in obese Zucker rats after 1 week of treatment at a dose of 3 mg/kg/day).
Format: functional
How it was run: as §2
With CC(C)(CO)CCCCC(=O)CCCCC(C)(C)CO the Activity was 43 mg/dL.

Each compound was assayed on Rattus norvegicus (assay: Amount of nonesterified fatty acids in obese Zucker rats at pre-treatment at a dose of 10 mg/kg/day).
Format: functional
How it was run: as §3
For CC(C)(CO)CCCCC(=O)CCCCC(C)(C)CO, the Activity was 1.2 mg/dL.

These compounds were tested on Rattus norvegicus (assay: Amount of triglycerides in obese Zucker rats at pre-treatment at a dose of 3 mg/kg/day).
Format: functional
How it was run: as §3
Compound CC(C)(CO)CCCCC(=O)CCCCC(C)(C)CO has an Activity of 755 mg/dL.

These compounds were tested on Rattus norvegicus (assay: Amount of HDL-cholesterol in obese Zucker rats at pre-treatment at a dose of 10 mg/kg/day).
Format: functional
How it was run: as §2
CC(C)(CO)CCCCC(=O)CCCCC(C)(C)CO showed an Activity of 46 mg/dL.

What follows are compounds tested on Rattus norvegicus (assay: Amount of insulin in obese Zucker rats at pre-treatment at a dose of 10 mg/kg/day).
Format: functional
How it was run: as §1
Work on CC(C)(CO)CCCCC(=O)CCCCC(C)(C)CO yielded an Activity of 8.4 ng/mL.

The compounds below were run on Rattus norvegicus (assay: Percentage change of triglycerides in obese female Zucker rats after 1 week of pre-treatment at a dose of 100 mg/kg/day).
Format: functional
How it was run: (§6)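 Female Zucker fatty rats [Crl:(Zuc)-faBR], 10–12 weeks old (400–500 g), acclimated 7 days and fed rodent chow. Dosed once daily by oral gavage in 20% EtOH/80% PEG-200 (v/v), at 0.25% of body weight, for 2 weeks. Blood taken after a 6-h fast: orbital plexus before dosing and at day 7, cardiac puncture at day 14. Serum lipoprotein cholesterol measured by Superose 6 gel filtration with on-line cholesterol detection. Values are % change from pretreatment, mean ± SEM.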
Work on CC(C)(CO)CCCCC(=O)CCCCC(C)(C)CO yielded a Change of -54%.

The compounds below were run on Rattus norvegicus (assay: Amount of HDL-cholesterol in obese Zucker rats after 2 weeks of treatment at a dose of 100 mg/kg/day).
Format: functional
How it was run: as §2
CC(C)(CO)CCCCC(=O)CCCCC(C)(C)CO was tested, and the Activity was 79 mg/dL.

Each compound was assayed on Rattus norvegicus (assay: Percentage change of non-HDL cholesterol levels in obese female Zucker rats after 2 weeks of pre-treatment at a dose of 100 mg/kg/day).
Format: functional
How it was run: as §6
Compound CC(C)(CO)CCCCC(=O)CCCCC(C)(C)CO has a Change of -10%.

What follows are compounds tested on Rattus norvegicus (assay: Amount of nonesterified fatty acids in obese Zucker rats at pre-treatment at a dose of 30 mg/kg/day).
Format: functional
How it was run: as §3
In the case of CC(C)(CO)CCCCC(=O)CCCCC(C)(C)CO, the Activity is reported as 1.4 mg/dL.
